The subject of data set [1] is Mus musculus. The data set is described as follows: Antiparkinsonian activity in caudectomized mouse assessed as duration of curvature at 0.087 umol/g, ip. The class given is functional. An outline of the steps: (§1)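 Hydrochlorides in 0.9% saline (0.4-0.6 mL) were given ip in random groups of six, with 5-6-day intervals between retests. A blinded observer recorded onset and duration of asymmetric posture; mean and SE per six mice.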

The test system of data set [2] is Mus musculus. The data set is described as follows: Antiparkinsonian activity in caudectomized mouse assessed as onset of curvature at 0.348 umol/g, ip. The class given is functional. An outline of the steps:
as §1

In data set [3] the test system is Mus musculus. The data set is described as follows: Antiparkinsonian activity in caudectomized mouse assessed as duration of curvature at 0.348 umol/g, ip. The class given is functional. An outline of the steps: as §1
Data set [4] has as its system Mus musculus. The data set is described as follows: Antiparkinsonian activity in caudectomized mouse assessed as onset of curvature at 0.087 umol/g, ip. The class given is functional. An outline of the steps: as §1
In data set [5] the test system is Rattus norvegicus. The data set is described as follows: Antiparkinsonian activity in Nigra-lesioned rat assessed as number of turns per 98 mins at 0.087 umol/g, ip. The class given is functional. The procedure, abridged:
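Male Sprague-Dawley rats given 6-hydroxydopamine stereotaxically into the right substantia nigra. Used ≥4 weeks post-lesion if they rotated away from the lesion after reference agonist (1.0 µg/g ip). Compounds given ip as hydrochloride salts in 0.9% saline, […], to the same six rats at 5-day intervals. Turns counted in automatic rotometers. Mean ± SE of total turns and duration.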

The subject of data set [6] is Rattus norvegicus. The data set is described as follows: Antiparkinsonian activity in Nigra-lesioned rat assessed as number of turns per 45 mins at 0.087 umol/g, ip. The class given is functional. The procedure, abridged:
(§2)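 Male Sprague-Dawley rats given 6-hydroxydopamine stereotaxically into the right substantia nigra. Used ≥4 weeks later if they turned away from the lesion after la (1.0 µg/g). The same six rats were dosed ip at 5-day intervals as hydrochloride in 0.9% saline; a saline-injected rat served as control. Turns were counted in automatic rotometers; mean and SE of total turns and duration.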

Data set [7] relates to Mus musculus. The data set is described as follows: Antiparkinsonian activity in caudectomized mouse assessed as duration of curvature at 0.435 umol/g, ip. The class given is functional. The procedure, abridged: as §1
Data set [8] deals with Mus musculus. The data set is described as follows: Antiparkinsonian activity in caudectomized mouse assessed as duration of curvature at 0.174 umol/g, ip. The class given is functional. An outline of the steps:
as §1

Data set [9] concerns Mus musculus. The data set is described as follows: Antiparkinsonian activity in caudectomized mouse assessed as onset of curvature at 0.174 umol/g, ip. The class given is functional. The procedure, abridged: as §1
Data set [10] has as its system Rattus norvegicus. The data set is described as follows: Antiparkinsonian activity in Nigra-lesioned rat assessed as number of turns per 79 mins at 0.087 umol/g, ip. The class given is functional. The procedure, abridged:
as §2

Data set [11] deals with Mus musculus. The data set is described as follows: Toxicity in caudectomized mouse assessed as mortality at 0.305 umol/g, ip. The class given is organism-based. The following applies: in vivo. The procedure, abridged:
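Caudectomized mice, screened for postural response to la (1.0 µg/g), received hydrochloride ip in 0.9% saline. Deaths during behavioural observation were recorded; in one case eight mice were tested.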

For data set [12], the system named is Mus musculus. The data set is described as follows: Antiparkinsonian activity in caudectomized mouse assessed as duration of curvature at 0.305 umol/g, ip. The class given is functional. An outline of the steps: as §1
Data set [13] concerns Rattus norvegicus. The data set is described as follows: Antiparkinsonian activity in Nigra-lesioned rat assessed as number of turns at 0.348 umol/g, ip. The class given is functional. The procedure, abridged:
as §2

In data set [14] the test system is Rattus norvegicus. The data set is described as follows: Antiparkinsonian activity in Nigra-lesioned rat assessed as number of turns per 48 mins at 0.087 umol/g, ip. The class given is functional. An outline of the steps: as §2
Data set [15] concerns Mus musculus. The data set is described as follows: Antiparkinsonian activity in caudectomized mouse assessed as duration of curvature at 0.003 umol/g, ip. The class given is functional. The procedure, abridged: as §1
Data set [16] relates to Rattus norvegicus. The data set is described as follows: Antiparkinsonian activity in Nigra-lesioned rat assessed as number of turns per 83 mins at 0.003 umol/g, ip. The class given is functional. An outline of the steps:
as §2

Data set [17] concerns Mus musculus. The data set is described as follows: Antiparkinsonian activity in caudectomized mouse assessed as onset of curvature at 0.003 umol/g, ip. The class given is functional. The procedure, abridged: as §1

On to `CN(CCc1ccccc1)CCc1ccc(O)c(O)c1.Cl`, for which the figures for the Time in data set [1], in data set [2] and in data set [3] were 0 min, 6.7 min and 21.2 min, respectively.
For the compound `CCCN(CCc1ccccc1)CCc1ccc(O)c(O)c1.Cl`, the Time in data set [1] was 15.4 min; in data set [4], 5 min. In data set [5], the Activity came to 1065.
On to `CCCCN(CCC)CCc1ccc(O)c(O)c1.Cl`, for which the Time in data set [1] is 6.5 min; in data set [4] it was 4.6 min. Further, in [6], the Activity was 552.
For the compound `CCCCN(CCCC)CCc1ccc(O)c(O)c1.Cl`, the Time in data set [3] and in data set [7] was 0 min throughout.
With `CCCCCNCCc1ccc(O)c(O)c1.Cl`, the Time in [3] was 0 min.
With `CCCCCN(C)CCc1ccc(O)c(O)c1.Cl`, the Time in [8] was determined as 2.5 min; in data set [1] it was 0 min; in data set [2] it was 14.6 min; in data set [3] it was 20.6 min; in data set [9], 3.8 min.
Regarding `CCCCCN(CCC)CCc1ccc(O)c(O)c1.I`, the Time in data set [1] was determined as 14 min; in [4], 4.2 min. Further, the Activity in data set [10] is listed as 628.
Take `CCCCCN(CCCCC)CCc1ccc(O)c(O)c1.Cl`: the Activity result in data set [11] is given as “Toxic”. In data set [12], the Time turned out to be 0 min.
Regarding `CC(C)CNCCc1ccc(O)c(O)c1.Cl`, the Time in data set [3] was 0 min.
As to `CC(C)CN(C)CCc1ccc(O)c(O)c1.Cl`, the Time in data set [8] worked out at 2.8 min; in data set [1], 0 min; in data set [2] it was 3.6 min; in data set [3], 31.8 min; in data set [9], 4 min.
In the case of `CCCN(CCc1ccc(O)c(O)c1)CC(C)C.Cl`, the Time in data set [1] was determined as 10 min; in [4], 3.9 min.
In the case of `Cl.Oc1ccc(CCNCCc2ccccc2)cc1O`, in data set [3], the Time was found to be 0 min.
As to `CCCCN(CCC)CCc1ccc2c(c1)OCO2.Cl`, in [3], the Time was 0 min. Also, the Activity in [13] is listed as 0.
`CCCCN(CCC)CCc1ccc(O)c(O)c1.I`: the Activity in data set [14] is recorded as 457. The Time in [1] turned out to be 6.7 min; in data set [4] it was 3.5 min.
Take `CN1CCc2cccc3c2[C@H]1Cc1ccc(O)c(O)c1-3` [APOMORPHINE]: the values for the Time in [15] and in [17] were 14.2 min and 5 min, respectively. In addition, the Activity in data set [16] turned out to be 828.

The record behind these values is ChEMBL document CHEMBL3244397, “New dopaminergic and potential anti-parkinson compounds, N,N-disubstituted beta-(3,4-dihydroxyphenyl)ethylamines” (J Med Chem, 1978).
